For assay [1], the system named is Staphylococcus aureus. The assay is described as follows: Antimicrobial activity against vancomycin-intermediate-, methicillin-resistant Staphylococcus aureus 555 assessed as time required to induce sub-MIC effect at 0.4 times MIC […] by plate counting method. Type of assay: functional. The method in brief:
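SME, viable plate count method: no prior drug exposure. About 5 × 10^6 CFU/ml in Mueller-Hinton broth at 35°C received 0.2, 0.3 or 0.4× MIC, alongside a drug-free tube. Counts were taken at the start, then every 2 h until McFarland no. 1 turbidity, as log10 CFU/ml against time. Two separate experiments, each with a new inoculum.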

Assay [2] has as its system Staphylococcus aureus. The assay is described as follows: Antimicrobial activity against vancomycin-intermediate-, methicillin-resistant Staphylococcus aureus 555 assessed as time required to induce post antibiotic sub-MIC effect at 0.4 times MIC […] by plate counting method. Type of assay: functional. The method in brief:
(§1)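 PAE was first induced with 10× MIC for 1 h at 35°C (inoculum about 5 × 10^6 CFU/ml, Mueller-Hinton broth) and ended by 1:1,000 dilution. Cultures were then split and given 0.2, 0.3 or 0.4× MIC, with one tube left without drug. Viable counts were taken before exposure, after dilution, then every 2 h until McFarland no. 1 turbidity. Two separate experiments, each with a new inoculum.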

The subject of assay [3] is Staphylococcus aureus. Kind of assay: Antimicrobial activity against vancomycin-intermediate-, methicillin-resistant Staphylococcus aureus 770 assessed as time required to induce post antibiotic sub-MIC effect at 0.4 times MIC […] by plate counting method. It counts as functional. In a few lines:
as §1

The test system of assay [4] is Staphylococcus aureus. The assay is described as follows: Antimicrobial activity against vancomycin-intermediate-, methicillin-resistant Staphylococcus aureus 1984 assessed as time required to induce post antibiotic sub-MIC effect at 0.4 times MIC […] by plate counting method. Type of assay: functional. The method in brief:
as §1

For assay [5], the system named is Enterococcus faecium. The assay is described as follows: Antimicrobial activity against Enterococcus faecium HMC 588 assessed as time required to induce post antibiotic sub-MIC effect at 0.4 times MIC […] by plate counting method. Type of assay: functional. In a few lines: (§2)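 Mueller-Hinton broth cultures of about 5 × 10^6 CFU/ml were pre-exposed to telavancin at 10× MIC for 1 h at 35°C, then diluted 1:1,000. Telavancin was re-added to final 0.2, 0.3 or 0.4× MIC, alongside a drug-free tube. Viable counts were taken before exposure, after dilution, then every 2 h until McFarland no. 1 turbidity. Duration comes from log10 CFU/ml-versus-time plots; two separate experiments with fresh inocula.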

In assay [6] the test system is Staphylococcus aureus. Kind of assay: Antimicrobial activity against vancomycin-intermediate-, methicillin-resistant Staphylococcus aureus 770 by microdilution method. It counts as functional. Background: Broth dilution looks for growth in wells or tubes with falling amounts of substance.
Assay [7] relates to Enterococcus faecalis. The assay is described as follows: Antimicrobial activity against Enterococcus faecalis HMC 571 by microdilution method. Type of assay: functional.
The subject of assay [8] is Staphylococcus aureus. Kind of assay: Antimicrobial activity against vancomycin-intermediate-, methicillin-resistant Staphylococcus aureus 555 assessed as post-antibiotic effect at 10 times MIC pre-exposed to Telavancin for 1 hr by plate counting method. It counts as functional. In a few lines: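 Viable plate count method in Mueller-Hinton broth. Direct colony suspension inoculum of about 5 × 10^6 CFU/ml was exposed to 10× MIC for 1 h at 35°C in a shaking water bath, then diluted 1:1,000 to remove drug. Counts were taken before exposure, at 0 h, then every 2 h until McFarland no. 1 turbidity. PAE = T − C, the time to a 1 log10 rise versus an unexposed growth control.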

In assay [9] the test system is Enterococcus faecium. The assay is described as follows: Antimicrobial activity against Enterococcus faecium HMC 588 assessed as post-antibiotic effect at 10 times MIC pre-exposed to Telavancin for 1 hr by plate counting method. Type of assay: functional. In a few lines:
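Organisms were suspended in Mueller-Hinton broth from overnight blood agar colonies at about 5 × 10^6 CFU/ml. Cultures were exposed to telavancin at 10× MIC for 1 h at 35°C in a shaking water bath, then diluted 1:1,000 to remove the drug, with an untreated growth control. Viable counts were taken before exposure, at 0 h, then every 2 h until McFarland no. 1 turbidity. PAE = T − C, the time to a 1 log10 rise. Two experiments.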

Assay [10] has as its system Staphylococcus aureus. Kind of assay: Antimicrobial activity against vancomycin-resistant-, methicillin-resistant Staphylococcus aureus 510 assessed as time required to induce sub-MIC effect at 0.2 times MIC exposed for 2 hrs by plate counting method. Type of assay: functional. The method in brief: (§3)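 Sub-MIC effect: cultures not preexposed to drug were diluted and handled as in the PA-SME procedure in Mueller-Hinton broth with final 0.2, 0.3 or 0.4× MIC, plus a drug-free control. Viable plate counts were taken every 2 h until McFarland 1 turbidity. Duration was derived from growth curves. Two experiments were run, each with a new inoculum.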

Assay [11] deals with Enterococcus faecalis. The assay is described as follows: Antimicrobial activity against Enterococcus faecalis ATCC 29212 assessed as time required to induce sub-MIC effect at 0.2 times MIC exposed for 2 hrs by plate counting method. It counts as functional. In a few lines: (§4)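 Unexposed Mueller-Hinton broth cultures (about 5 × 10^6 CFU/ml, 35°C) were handled as in the PA-SME set but without the 10× MIC pre-exposure. They were diluted 1:1,000, then given telavancin at final 0.2, 0.3 or 0.4× MIC, with a drug-free control. Viable counts were taken every 2 h until McFarland no. 1 turbidity. Effect duration comes from log10 CFU/ml-time plots; two separate experiments with new inocula.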

In assay [12] the test system is Enterococcus faecalis. Kind of assay: Antimicrobial activity against Enterococcus faecalis HMC 571 assessed as time required to induce sub-MIC effect at 0.2 times MIC exposed for 2 hrs by plate counting method. It counts as functional. In a few lines: as §4
Assay [13] has as its system Staphylococcus aureus. Kind of assay: Antimicrobial activity against vancomycin-susceptible-, methicillin-resistant Staphylococcus aureus 1307 assessed as time required to induce sub-MIC effect at 0.3 times MIC exposed for 2 hrs by plate counting method. It counts as functional. In a few lines: as §3
Assay [14] relates to Staphylococcus aureus. Kind of assay: Antimicrobial activity against vancomycin-resistant-, methicillin-resistant Staphylococcus aureus 510 assessed as time required to induce sub-MIC effect at 0.3 times MIC exposed for 2 hrs by plate counting method. Type of assay: functional. The method in brief:
as §3

Assay [15] relates to Enterococcus faecalis. Kind of assay: Antimicrobial activity against Enterococcus faecalis HMC 571 assessed as time required to induce sub-MIC effect at 0.3 times MIC exposed for 2 hrs by plate counting method. Type of assay: functional. In a few lines:
as §4

Assay [16] concerns Staphylococcus aureus. Kind of assay: Antimicrobial activity against vancomycin-susceptible-, methicillin-resistant Staphylococcus aureus 1130 assessed as time required to induce post antibiotic sub-MIC effect at 0.3 times MIC […] by plate counting method. Type of assay: functional. The method in brief: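 After 1 h preexposure to 10× MIC at 35°C and 1:1,000 dilution, cultures were split, and drug was re-added to final 0.2, 0.3 or 0.4× MIC, with a drug-free tube. Viable counts were taken every 2 h until McFarland 1 turbidity. Duration was derived from log10 CFU/ml versus time curves. Two experiments were run, each with a new inoculum.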

Assay [17] relates to Staphylococcus aureus. The assay is described as follows: Antimicrobial activity against vancomycin-intermediate-, methicillin-resistant Staphylococcus aureus 770 assessed as time required to induce post antibiotic sub-MIC effect at 0.3 times MIC […] by plate counting method. Type of assay: functional. The method in brief: as §1
The subject of assay [18] is Staphylococcus aureus. The assay is described as follows: Antimicrobial activity against vancomycin-intermediate-, methicillin-resistant Staphylococcus aureus 1984 assessed as time required to induce post antibiotic sub-MIC effect at 0.3 times MIC […] by plate counting method. It counts as functional. In a few lines: as §1
The subject of assay [19] is Enterococcus faecalis. The assay is described as follows: Antimicrobial activity against Enterococcus faecalis HMC 571 assessed as time required to induce post antibiotic sub-MIC effect at 0.3 times MIC […] by plate counting method. It counts as functional. The method in brief: as §2
Assay [20] relates to Staphylococcus aureus. Kind of assay: Antimicrobial activity against vancomycin-intermediate-, methicillin-resistant Staphylococcus aureus 1287 assessed as time required to induce post antibiotic sub-MIC effect at 0.2 times MIC pre-exposed to Telavancin for 1 hr by plate counting method.

Data on one compound can be found in ChEMBL document CHEMBL1629663, “Postantibiotic effects of telavancin against 16 gram-positive organisms” (Antimicrob Agents Chemother, 2009).

Values after ≈ are worked out from the molar mass of the structure shown.

For `CCCCCCCCCCNCCN[C@@]1(C)C[C@H](O[C@H]2[C@H](Oc3c4cc5cc3Oc3ccc(cc3Cl)[C@@H](O)[C@@H](NC(=O)[C@@H](CC(C)C)NC)C(=O)N[C@@H](CC(N)=O)C(=O)N[C@H]5C(=O)N[C@H]3C(=O)N[C@H](C(=O)N[C@H](C(=O)O)c5cc(O)c(CNCP(=O)(O)O)c(O)c5-c5cc3ccc5O)[C@H](O)c3ccc(c(Cl)c3)O4)O[C@H](CO)[C@@H](O)[C@@H]2O)O[C@@H](C)[C@H]1O` [TELAVANCIN], the PAE in the assay with Staphylococcus aureus [1] was 4.3 h; in the assay with Staphylococcus aureus [2], above 10.3 h; in the assay on Staphylococcus aureus [3], 9.6 h; in the assay on Staphylococcus aureus [4] it was above 10 h; in the assay on Enterococcus faecium [5], above 10 h; with Staphylococcus aureus [8], 3.4 h. Further, the PAE amounted to 1.2 h with Enterococcus faecium [9]; 1.9 h with Staphylococcus aureus [10]; 0.7 h with Enterococcus faecalis [11]; 0.1 h in the assay on Enterococcus faecalis [12]; 2.6 h in the assay with Staphylococcus aureus [13]; 2.3 h in the assay with Staphylococcus aureus [14]. Besides, the PAE with Enterococcus faecalis [15] is 2.6 h; in the assay on Staphylococcus aureus [16], 10 h; with Staphylococcus aureus [17], 6.3 h; in the assay with Staphylococcus aureus [18], above 10 h; with Enterococcus faecalis [19], 7.2 h; in the assay on Staphylococcus aureus [20], 5.1 h. In addition, the MIC with Staphylococcus aureus [6] and with Enterococcus faecalis [7] was 0.25 µg/mL (≈ 0.142 µM) throughout.

What is called MIC is the smallest concentration in the dilution series that meets the test's criterion for growth inhibition. High values mean a less susceptible organism, low ones a more susceptible organism.
